# Measured values from different studies.
# Compare with care: the assays were run in different laboratories.
# RPS6KA4: Ribosomal protein S6 kinase alpha-4 (RPS6KA4, Homo sapiens, UniProt O75676)
# RPS6KA4 C-terminal kinase domain: Ribosomal protein S6 kinase alpha-4, C-terminal kinase domain (RPS6KA4, Homo sapiens, UniProt O75676)
# RPS6KA4 N-terminal kinase domain: Ribosomal protein S6 kinase alpha-4, N-terminal kinase domain (RPS6KA4, Homo sapiens, UniProt O75676)
Structure (SMILES),target,read-out,mode,technique,tested at,endpoint,result
CC(C)(C)c1nc2c(s1)c1nc(N)ncc1c1ccc(NS(=O)(=O)c3c(F)cccc3F)c(F)c12,RPS6KA4,enzyme activity,inhibitor,radiometric,1 µM,remaining activity,84%
CCCOc1ccc(OC)c(F)c1C(=O)c1ccc(C(=O)N[C@@H]2CNC[C@H]2NC(=O)c2ccc3[nH]ncc3c2)cc1,RPS6KA4,enzyme activity,inhibitor,,10 µM,remaining activity,4%
CC(=O)N1CCC(c2ccc(C(=O)NC(=N)N)cc2C(F)(F)F)CC1,RPS6KA4 C-terminal kinase domain,cell-free assay,,competition with immobilised ligand,1 µM,remaining binding,100%
O=C1Nc2ccc(Cl)cc2C1=Cc1cc(Cl)c(O)c(Cl)c1,RPS6KA4,cell-free assay,,,0.5 µM,remaining signal,98%
O=C(Nc1cccnn1)N1CCC(=Cc2cccc(Oc3ccc(C(F)(F)F)cn3)c2)CC1,RPS6KA4 N-terminal kinase domain,cell-free assay,,competition with immobilised ligand,1 µM,remaining binding,98%
O=C(Nc1cnn(-c2csc(C(=O)NC3COC3)c2)c1)Nc1c(F)cccc1Cl,RPS6KA4,enzyme activity,inhibitor,,5 µM,remaining activity,99.8%
Cc1nc(Cc2cccc(C(F)(F)F)c2)sc1-c1ccc(C(N)=O)nc1,RPS6KA4 C-terminal kinase domain,cell-free assay,,competition with immobilised ligand,1 µM,remaining binding,100%
CC1CCCN1c1nccc(-c2cnn3ncccc23)n1 (stereo not shown),RPS6KA4 N-terminal kinase domain,binding,,competition with immobilised ligand,1 µM,remaining binding,99%
CCCCNc1ncc2c(-c3ccc(F)cc3)nn(C[C@H]3CC[C@H](N)CC3)c2n1,RPS6KA4 N-terminal kinase domain,target engagement in cells,inhibitor,chemoproteomics,20 mM,inhibition,22%
CC(C)CC(=O)N1CCc2nc(-c3ccc(Br)cc3)nc(N(C)Cc3ccccc3)c2C1,RPS6KA4 N-terminal kinase domain,cell-free assay,,competition with immobilised ligand,0.1 µM,remaining binding,74%
C[C@H]1CCN(c2nccc(-c3cnn4ncccc34)n2)C1,RPS6KA4 N-terminal kinase domain,binding,,competition with immobilised ligand,1 µM,remaining binding,93%
CCS(=O)(=O)c1cc2cc(C[C@](O)(CC(C)(C)c3ccc(F)cc3C(N)=O)C(F)(F)F)[nH]c2cn1,RPS6KA4 C-terminal kinase domain,cell-free assay,,competition with immobilised ligand,1 µM,remaining binding,94%
Nc1ncnc2occ(-c3ccc(NC(=O)Nc4cc(C(F)(F)F)ccc4F)cc3)c12,RPS6KA4 N-terminal kinase domain,cell-free assay,inhibitor,,20 µM,remaining signal,2.1%
CN(C)c1nccc(-c2cnn3ncccc23)n1,RPS6KA4 N-terminal kinase domain,binding,,competition with immobilised ligand,1 µM,remaining binding,82%
CCN(CC)c1ccc(C2=NNC(=O)CC2C)cc1[N+](=O)[O-] (stereo not shown),RPS6KA4,enzyme activity,inhibitor,,10 µM,remaining activity,82%
N#CCCc1ccc2c(c1)-c1[nH]c3ccc([N+](=O)[O-])cc3c1CC(=O)N2,RPS6KA4,cell-free assay,,,0.5 µM,remaining signal,85.8%
CC(C)(O)[C@H]1CC[C@H](Nc2ccc3ncc(-c4cccc(C(F)(F)F)c4)n3n2)CC1,RPS6KA4,enzyme activity,inhibitor,,1 µM,remaining activity,92.4%
CCC(=O)N[C@H]1CC[C@@H](C(=O)N(C)c2ccc(-c3nc4ccccc4o3)cc2)C1,RPS6KA4 N-terminal kinase domain,cell-free assay,,competition with immobilised ligand,1 µM,remaining binding,100%
CCCS(=O)(=O)Nc1ccc(F)c(C(=O)c2c[nH]c3ncc(-c4ccc(Cl)cc4)cc23)c1F,RPS6KA4,enzyme activity,inhibitor,,1 µM,inhibition,< 10%
Cc1ccc(C(=O)Nc2ccc(CN3CCN(C)CC3)c(C(F)(F)F)c2)cc1C#Cc1cnc2cccnn12,RPS6KA4,enzyme activity,inhibitor,,23.5 nM,activity vs control,100%
Cc1cc(C)c(-n2ccn3nc(-c4cccnc4)cc23)cc1NC(=O)c1cc(C#N)cc(S(F)(F)(F)(F)F)c1,RPS6KA4 N-terminal kinase domain,cell-free assay,,competition with immobilised ligand,0.1 µM,remaining binding,100%
COc1cc2c(N3CCN(C(=O)Nc4ccc(OC(C)C)cc4)CC3)ncnc2cc1OCCCN1CCCCC1,RPS6KA4,cell-free assay,,,0.5 µM,remaining signal,120%
